Screening results from PubChem.
FAS-TE inh = FAS thioesterase domain inhibitors, primary screen, biochemical, fluorescence intensity, uHTS; inhibition, % at 15 µM; recombinant FAS-TE, OMFH fluorogenic substrate, fluorescence endpoint; Fatty acid synthase (Homo sapiens), P49327; hit rate 0.67% among 360,000;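 active means compounds whose normalised, plate-corrected inhibition of enzyme fluorescence in the single-dose primary screen is 50% or more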;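 further: 0% = DMSO with enzyme and 100% = substrate without enzyme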
CendR NRP1 mod = modulators of CendR peptide binding to NRP-1, primary screen, biochemical, fluorescence polarization, uHTS | FAM-RPARPAR peptide binding to NRP-1 | inhibition, % at 25 µM | hit rate 0.85% among 360,000 | AID 602438, 2012;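 active means inhibition or corrected inhibition above about 18%, plus a signal ratio from 0.5 to 1.5, limit read from the data, passing the limit was not always enough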
ADAM17 inh = ADAM17 inhibitors, primary screen, biochemical, QFRET | hit rate 0.83% among 370,000 | recombinant ADAM17, EDANS/DABCYL FRET peptide cleavage | AID 720648, 2013 | inhibition, % at 6.95 µM | Disintegrin and metalloproteinase domain-containing protein 17 (Homo sapiens), P78536;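 active means inhibition above the mean of compounds lying between control limits plus 3 SD, set per campaign, cut at about 8.5% in these data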;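 further: 0% = DMSO-only wells as the low control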
Target sequence (P78536 215-824 limits assumed): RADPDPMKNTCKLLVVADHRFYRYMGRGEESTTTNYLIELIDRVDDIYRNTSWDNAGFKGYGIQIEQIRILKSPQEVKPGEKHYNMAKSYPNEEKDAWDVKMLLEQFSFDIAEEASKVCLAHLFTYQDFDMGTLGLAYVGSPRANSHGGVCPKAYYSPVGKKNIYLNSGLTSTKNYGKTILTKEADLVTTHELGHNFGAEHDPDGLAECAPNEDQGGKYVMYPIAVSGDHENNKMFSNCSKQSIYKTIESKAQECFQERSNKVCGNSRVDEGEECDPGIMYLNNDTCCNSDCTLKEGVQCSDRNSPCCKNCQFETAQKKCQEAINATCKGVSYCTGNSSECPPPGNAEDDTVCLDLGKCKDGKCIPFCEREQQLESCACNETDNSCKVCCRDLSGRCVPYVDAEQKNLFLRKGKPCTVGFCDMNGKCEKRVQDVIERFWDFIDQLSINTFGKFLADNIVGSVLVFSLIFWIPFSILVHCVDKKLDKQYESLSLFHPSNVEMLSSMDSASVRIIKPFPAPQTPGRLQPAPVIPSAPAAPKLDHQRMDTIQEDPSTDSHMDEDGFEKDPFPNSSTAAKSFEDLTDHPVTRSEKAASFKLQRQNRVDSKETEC
CaV13 ICDI inh = Primary screen for inhibitors of IQ motif and Ca2+-dependent inactivation inhibitor domain binding in CACNA1D, Förster resonance energy transfer in living cells, …; HEK cells, CFP/YFP FRET ICDI-IQ, plate reader, 10 min; percent FRET-ratio fall versus neutral wells; inhibition, % at 12.3 µM; hit rate 0.098% among 340,000; AID 743397;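 active means mean replicate inhibition of at least 30% and at least 1% of replicates passing that level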;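 further: 0% = median of the neutral control wells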
ADAM10 inh = human ADAM10 inhibitors, primary screen, biochemical, QFRET, HTS. recombinant ADAM10, EDANS/DABCYL FRET peptide cleavage, 3 h. inhibition, % at 7 µM. hit rate 0.62% among 370,000;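 active means inhibition above a per-campaign cutoff equal to the mean of compounds falling between control-based bounds plus 3 SD, cut at about 20% in these data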;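 further: 0% = DMSO wells while the 100% control is not disclosed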
Arrestin-AP2 inh = inhibitors of beta-arrestin/AP2 binding, primary screen, biochemical, GPCR trafficking, flow cytometry. hit rate 0.31% among 340,000. FITC-arrestin peptide / GST-AP2 beads; AP2 beta2 appendage carries R879A mutation. beta-arrestin 1 C-terminal peptide binding to AP2 beta2-adaptin appendage (human). inhibition, % at 10 µM;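 active means inhibition above a set limit, near 3 SD of compounds lacking own fluorescence, cut at about 54% in these data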;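 further: plate controls were DMSO wells for no effect and 5 µM unlabelled arrestin peptide for full effect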
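system = GST-tagged AP2 beta2-adaptin appendage (R879A) on 4 µm glutathione beads | reagent = FITC-labelled arrestin peptide probe, 50 nM final | schedule = compound with beads 12 min RT, then probe 1 h RT | signal = HyperCyt-sampled flow cytometry, FL1 channel, ex 488/em 535 nm | read-out = percent response from loss of bead-bound FITC fluorescence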
* marks the source's active call; other numbers are inactive results. Rows were chosen to be rich in hits. Some 2.9% of all compounds tested hit in one or more screens of this group.

Results for O=C(CCC(=O)OCC(=O)c1ccc(-c2ccccc2)cc1)Nc1cccc(Cl)c1 ?
FAS-TE inh: -2; CendR NRP1 mod: -2; ADAM17 inh: 0; CaV13 ICDI inh: -3; ADAM10 inh: 3; Arrestin-AP2 inh: 4

Results for O=C(NCCCN1CCOCC1)C(=O)NCC1CCCO1 (stereo not given) ?
FAS-TE inh: -4; CendR NRP1 mod: -2; ADAM17 inh: -2; CaV13 ICDI inh: -2; ADAM10 inh: 0; Arrestin-AP2 inh: -6

What do the screens show for `Cc1c(CC(=O)N2CCN(C(=O)C3COc4ccccc4O3)CC2)c(=O)oc2cc(O)ccc12` (stereo not given)?
FAS-TE inh: -3; CendR NRP1 mod: 72*; ADAM17 inh: inactive; CaV13 ICDI inh: -5; ADAM10 inh: inactive; Arrestin-AP2 inh: 0

Results for CC(=O)N1CCN(S(=O)(=O)c2cccc(C(=O)OCC(=O)NCc3ccccc3Cl)c2)CC1 ?
FAS-TE inh: 4; CendR NRP1 mod: 6; ADAM17 inh: 1; CaV13 ICDI inh: -5; ADAM10 inh: -7

Results for NC(=S)N/N=C/c1cc([N+](=O)[O-])ccc1OCCOc1ccccc1 ?
FAS-TE inh: -4; CendR NRP1 mod: 25*; ADAM17 inh: 2; CaV13 ICDI inh: -1; ADAM10 inh: 15; Arrestin-AP2 inh: 0

How did CC(C)NC(=O)Nc1ccc2c(c1)C(=O)N([C@H](C)CO)C[C@H](C)[C@@H](CN(C)S(=O)(=O)c1cccs1)O2 do in these assays?
FAS-TE inh: -8; CendR NRP1 mod: 25*; ADAM17 inh: 3; CaV13 ICDI inh: -10; ADAM10 inh: 1; Arrestin-AP2 inh: 7

How did CCc1ccc(NC(=S)N2CCCC2)cc1 do in these assays?
FAS-TE inh: -2; CendR NRP1 mod: -12; ADAM17 inh: -4; CaV13 ICDI inh: -5; ADAM10 inh: 2; Arrestin-AP2 inh: -2

How did O=C(CCC(=O)N1CCCc2ccccc21)N1CCN(S(=O)(=O)c2ccccc2)CC1 do in these assays?
FAS-TE inh: -4; CendR NRP1 mod: 28*; ADAM17 inh: 1; CaV13 ICDI inh: -1; ADAM10 inh: 13; Arrestin-AP2 inh: 3

How did C=CCN1c2ccccc2[C@]23C[C@@H](C(=O)OC)N(C(=O)C4CCC4)C2=NC(C(=O)OC)=C(C(=O)OC)[C@H]13 do in these assays?
FAS-TE inh: 32; CendR NRP1 mod: 25*; ADAM17 inh: -4; CaV13 ICDI inh: -3; ADAM10 inh: -9; Arrestin-AP2 inh: 2

What do the screens show for `CCOC(=O)CC1(O)CSc2nc(N)cc(=O)n21` (stereo not given)?
ADAM17 inh: 2; CaV13 ICDI inh: -14; ADAM10 inh: 1

What do the screens show for `O=C(Nc1ccc(F)cc1)OCc1cn(Cc2ccc(F)cc2)nn1`?
ADAM17 inh: 8; ADAM10 inh: 11

What do the screens show for `Cc1ccccc1NC(=S)NC(=O)COc1ccccc1C`?
FAS-TE inh: 22; CendR NRP1 mod: 22*; ADAM17 inh: 2; CaV13 ICDI inh: -7; ADAM10 inh: 12; Arrestin-AP2 inh: -16

What do the screens show for `CC(CCC(C)C(C)(C)C)[C@@H]1CC[C@H]2C3C[C@H](OS(O)(=S)=S)[C@H]4C[C@H](OS(O)(=S)=S)[C@@H](OS(O)(=S)=S)C[C@]4(C)[C@H]3CC[C@]12C` (stereo not given in full) (tested in a mixture with another compound)?
FAS-TE inh: 81*; CendR NRP1 mod: 36*; Arrestin-AP2 inh: 36

Results for Cc1n[nH]c(C)c1S(=O)(=O)N1CCOCC1 ?
FAS-TE inh: -1; CendR NRP1 mod: 27*; ADAM17 inh: 0; CaV13 ICDI inh: -2; ADAM10 inh: 10; Arrestin-AP2 inh: 4

Results for CC(OC(=O)C1CCCC1)C(=O)Nc1ncc(Cl)cc1Cl (stereo not given) ?
FAS-TE inh: -3; CendR NRP1 mod: 22*; ADAM17 inh: -8; CaV13 ICDI inh: -2; ADAM10 inh: -27; Arrestin-AP2 inh: 2

What do the screens show for `CCOC(=O)C1=CCN(S(=O)(=O)c2ccc(C)cc2)C1c1ccc(C(C)C)cc1` (stereo not given)?
FAS-TE inh: 24; CendR NRP1 mod: 28*; ADAM17 inh: 4; CaV13 ICDI inh: -7; ADAM10 inh: 5
